Results collected from several papers.
Protocols differ between the studies behind these lines.
Target: Serine/threonine-protein kinase 10 (STK10, Homo sapiens, UniProt O94804)

CN(C)c1nccc(-c2cnn3ncccc23)n1
remaining binding (binding; 1 µM): 100%

O=C(c1ccc(Nc2ncc(Cl)c(-c3cc4ccccc4s3)n2)cc1)N1CCC(N2CCCC2)CC1
remaining binding (binding, competition with immobilised ligand; 1 µM): 43%

CCN1CCN(Cc2ccc(C(=O)Nc3ccc(C)c(Oc4ccc5c(c4)CC(=O)N5)c3)cc2C(F)(F)F)CC1
remaining binding (binding, competition with immobilised ligand; 1 µM): 3.2%

N[C@H]1CCN(c2nccc(-c3cnn4ncccc34)n2)C1
remaining binding (binding; 1 µM): 98%

CCCOc1ccc([C@H]2[C@H](C(=O)O)[C@@H](c3ccc4c(c3)OCO4)CN2CC(=O)Nc2c(CC)cccc2CC)cc1
remaining binding (cell-free assay, competition with immobilised ligand; 1 µM): 97%

c1cncc(-c2cccc(Nc3nccc(NC4CCCCC4)n3)c2)c1
remaining binding (binding, competition with immobilised ligand; 10 µM): 38%

CS(=O)(=O)c1cc(C2(NC(=O)c3cncc4c3cnn4-c3ccc(F)cc3)CC2)ccn1
remaining binding (cell-free assay, competition with immobilised ligand; 1 µM): 99%

Nc1ncc2c(n1)-c1c([nH]c3ccc(C#CC4CC4)cc13)CCCC2
remaining binding (binding, competition with immobilised ligand; 1 µM): 99%

COc1ccnn2ncc(-c3ccnc(N(C)C)n3)c12
remaining binding (binding; 1 µM): 95%

O=C(NCCCN1CCOCC1)c1ccc(Nc2ncc(Cl)c(-c3ccc(Cl)s3)n2)cc1
remaining binding (binding, competition with immobilised ligand; 1 µM): 57%

c1cnn2ncc(-c3ccnc(N4CCC45COC5)n3)c2c1
remaining binding (binding; 1 µM): 91%

O=C(NCCCN1CCOCC1)c1ccc(Nc2nccc(-c3cc4ccccc4s3)n2)cc1
remaining binding (binding, competition with immobilised ligand; 1 µM): 94%

Cn1cc(Cl)c2c(Oc3c(F)cc(Nc4cc(Cl)nc(N)n4)cc3F)ccnc21
remaining binding (cell-free assay, competition with immobilised ligand; 0.1 µM): 100%

C[C@H]1CCN(c2nccc(-c3cnn4ncccc34)n2)C1
remaining binding (binding; 1 µM): 100%

CC1=C(C#N)[C@@H](c2ccc3[nH]nc(C)c3c2)C(C#N)=C(c2ccc(Cl)cc2)N1
remaining binding (cell-free assay, competition with immobilised ligand; 1 µM): 100%

COc1cnc(Nc2cccc(S(N)(=O)=O)c2)nc1N1CCN(c2ccccc2)C(=O)C1
remaining binding (binding, competition with immobilised ligand; 1 µM): 100%

CN(C)C(=O)Cn1cc(-c2nc([C@@](C)(c3ccc(-c4cnc(N)nc4)cc3)C3CC3)no2)cn1
remaining binding (cell-free assay, competition with immobilised ligand; 1 µM): 89%

O=C(NCC1CCOCC1)c1n[nH]cc1NC(=O)c1c(F)cccc1F
remaining binding (binding, competition with immobilised ligand; 1 µM): 100%

CC(=O)N1CCC(c2ccc(C(=O)NC3=NCCN3)cc2C(F)(F)F)CC1
remaining binding (cell-free assay, competition with immobilised ligand; 1 µM): 100%

CC1CCCN1c1nccc(-c2cnn3ncccc23)n1 (centres unmarked)
remaining binding (binding; 1 µM): 96%
